MEKK2 mut-MEK5 = signal of MEK5 binding to mutant human MEKK2 PB1 domain; bead flow cytometry, Alexa488-MEK5 binding to MEKK2 mutant; percent response, % at 10 µM; 290,000 compounds, 0.35% hits; AID 1530; in the data active = percent response above about 24%, passing the limit was not always enough
Beta2AR agonist = agonists of human beta-2 adrenergic receptor inducing internalization. P07550. Am2.2-beta2AR cells, FAP receptor internalization, flow cytometry. response, % (test concentration not listed). 340,000 compounds, 0.43% hits. AID 504454;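 active = response above a set limit, near 3 SD of response in nonfluorescent compounds, cut at about 42% in these data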
Dynein cargo inh = dynein cargo transport inhibition; 3617.4 mouse cells, GR-EGFP nuclear translocation imaging; test concentration mostly 20 µM; stimulated with dexamethasone, 1 µM; hits give low values; z-score, hits read low; 220,000 compounds, 0.47% hits;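 active = plate z-score of nuclear minus cytoplasmic receptor signal below a set negative limit, without overly bright fluorescence or cell loss, cut at about -3.5 in these data, passing the limit was not always enough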;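 note: z-score of nuclear minus cytoplasmic ring GR-EGFP intensity difference per well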
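Schedule: 48 h induction, then 1 h compound, then 30 min agonist, 37 °C. Buffer or medium: tetracycline-free induction medium containing charcoal-stripped FBS. Reagent: 1.0 µM final dexamethasone stimulus. Evaluation: nuclear versus cytoplasmic GR-EGFP signal, averaged per well. Signal: high-content fluorescence imaging after fixation.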
ATG4B inh = ATG4B (human) cysteine protease inhibition; Q9Y4P1; ATG4B cleavage of LC3-PLA2, NBD-HPC fluorescence, 1 h; inhibition, % at 8.33 µM; 340,000 compounds, 0.51% hits; in the data active = inhibition above about 40%
MEKK3 PB1 HTS = raises or lowers MEK5 binding to the human MEKK3 PB1 domain. bead-based flow cytometry, Alexa488-MEK5 binding to MEKK3; actives lie on both sides; 0 = blocked by unlabeled MEK5, 100 = vehicle. binding response (% of control), % at 10 µM. 290,000 compounds, 1.4% hits. AID 1529;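 active = binding response more than 3 SD above or below the average of its plate-row segment, actives on both sides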;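 note: Alexa488 bead fluorescence after subtracting the streptavidin-only scavenger bead signal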
Target sequence (Q99759 whole entry, looked up, the tested form may be a part): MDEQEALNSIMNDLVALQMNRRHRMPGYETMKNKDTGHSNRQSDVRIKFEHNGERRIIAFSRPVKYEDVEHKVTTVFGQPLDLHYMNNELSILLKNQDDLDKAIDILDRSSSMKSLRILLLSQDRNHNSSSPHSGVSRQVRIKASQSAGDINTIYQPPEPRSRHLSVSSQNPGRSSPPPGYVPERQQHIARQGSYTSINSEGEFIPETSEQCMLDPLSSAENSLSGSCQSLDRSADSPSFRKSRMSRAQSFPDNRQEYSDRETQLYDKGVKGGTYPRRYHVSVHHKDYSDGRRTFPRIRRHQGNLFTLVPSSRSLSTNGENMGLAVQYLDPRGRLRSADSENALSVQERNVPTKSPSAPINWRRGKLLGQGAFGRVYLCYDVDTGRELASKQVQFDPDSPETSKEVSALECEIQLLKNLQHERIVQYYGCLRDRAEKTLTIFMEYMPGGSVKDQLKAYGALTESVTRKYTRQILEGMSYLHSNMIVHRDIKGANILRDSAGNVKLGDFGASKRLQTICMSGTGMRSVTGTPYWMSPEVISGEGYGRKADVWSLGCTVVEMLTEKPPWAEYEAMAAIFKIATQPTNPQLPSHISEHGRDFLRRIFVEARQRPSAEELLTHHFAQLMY
MEKK2 WT-MEK5 = raises or lowers MEK5 binding to wildtype human MEKK2 PB1 domain | Q9Y2U5 | bead flow cytometry, Alexa488-MEK5 binding to MEKK2 WT; actives lie on both sides | binding response (% of control), % at 10 µM | 290,000 compounds, 1.1% hits | AID 1531; in the data active = binding response below about 67% or above about 130%
MEKK2wt confirm = raises or lowers MEK5 binding to wildtype human MEKK2, retest; binding response (% of control), % at 10 µM; AID 1892; 5,900 compounds, 2.4% hits; bead flow cytometry, Alexa488-MEK5 binding to MEKK2 WT; actives lie on both sides; shares compounds with MEKK3 PB1 HTS; in the data active = binding response below about 16% or above about 210%; inactive = in between
MEKK2mut confirm = signal of MEK5 binding to mutant human MEKK2, retest. shares compounds with MEKK3 PB1 HTS. bead flow cytometry, Alexa488-MEK5 binding to MEKK2 mutant. percent response, % at 10 µM. 5,900 compounds, 2% hits. AID 1893; in the data active = percent response mostly above about 71%, no sharp cut-off; inactive = mostly below about 38%;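 note: higher means compound restores mutant binding toward wildtype level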
MEKK3-MEK5 inh = MEKK3-MEK5 PB1 inhibition, single concentration confirmation. shares compounds with MEKK3 PB1 HTS. binding response (% of control), % at 10 µM. bead flow cytometry, Alexa488-MEK5 binding to MEKK3; hits give low values. 5,900 compounds, 1.8% hits;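 active = binding response below 72% of control, or above a set upper limit, though filed actives all read lower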;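 note: lower values mean stronger disruption of MEK5 binding to MEKK3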
Hits are given with their value; 0 = inactive; - = no result shown; + = active, no number; ! = not confirmed by another sample; [ ] = another dose, or the depositor's remark. This is a sample that favours compounds with a hit; in the whole collection about 2.9% have one here.

SMILES	MEKK2 mut-MEK5	Beta2AR agonist	Dynein cargo inh	ATG4B inh	MEKK3 PB1 HTS	MEKK2 WT-MEK5	MEKK2wt confirm	MEKK2mut confirm	MEKK3-MEK5 inh
Cc1ccsc1/C=C(/C#N)C(=O)NCc1ccccc1	58	0	0	0	0	0	0	0	0
Cc1[nH]c2ccccc2c1/C=C(\C#N)C(=O)NCc1ccccc1	134	0	0	0	0	15	0	0	0
O=CNCC(=O)NC1CCCCCC1	0	0	0	0	79[inhibitor]	0	0	0	0
Cc1[nH]n(-c2ccc([N+](=O)[O-])cc2)c(=O)c1C=NCCc1ccc(S(N)(=O)=O)cc1	0	0	0	0	0	0	-	-	-
COCc1c(C#N)c(NCCc2ccccc2)nc(C)c1[N+](=O)[O-]	0	0	0	0	128.0	0	-1.0[inhibitor]	0	0.0
Cc1ccc(C)c(C2=CSC3=NS(=O)(=O)CCN23)c1	0	0	0	0	2.0[inhibitor]	3.0[inhibitor]	0	0	0
CN(C)CCCNC(=O)c1ccc(-c2nc(-c3ccc(Cl)cc3)cs2)cc1	0	0	0	0	0	252	0	0	0
Cc1ccc(-c2nn3c(C)nnc3s2)cc1NCc1c(F)cccc1Cl	0	0	0	0	50[inhibitor]	50[inhibitor]	0	0	0
CN(C)CC(CCC(CN(C)C)C(O)(c1ccccc1)c1ccccc1)C(O)(c1ccccc1)c1ccccc1 (stereo unspecified)	0	-	-	0	0	149.0	0	0	0
C=C(C)C(=O)Nc1nnc(-c2ccccc2C)s1	0	0	0	0	74[inhibitor]	0	0	0	0
S=C(NCc1ccncc1)Nc1cccc(Cl)c1	0	0	0	0	0	0	-	-	-
Cc1nnc(SCc2ccccc2)n(N)c1=O	0	0	0	0	69[inhibitor]	0	0	0	0
Cc1cc(O)c(C(=O)/C=C/c2cccc([N+](=O)[O-])c2)c(=O)o1	0	0	0	0	0	0	-	-	-
COc1ccc(Nc2nc3ccccc3nc2C)cc1	0	0	0	0	2.0[inhibitor]	3.0[inhibitor]	0	0	0
CC1CCCC(NC(=O)COC(=O)COc2ccc(C#N)cc2)C1C (stereo unspecified)	-	0	-	0	-	-	-	-	-
N#Cc1ccsc1NC(=O)CN1CCN(c2ccccc2O)CC1	0	0	0	0	64[inhibitor]	0	0	0	0
O=C(C1CC1)N1N=C(c2ccccc2)CC1(O)C(F)(F)C(F)(F)F (stereo unspecified)	0	0	-	0	0	0	-	-	-
O=C(Cc1coc2ccc3ccccc3c12)NCc1ccccc1	0	0	0	0	0	0	-	-	-
CCN(CC)CCn1c(SCC(=O)NCc2ccco2)nc2c(sc3ccccc32)c1=O	0	0	0	0	0	0	-	-	-
CCCc1cc(Nc2cccc(OC)c2)n2ncnc2n1	0	0	0	0	0	0	-	-	-
CC(C)(C)NC(=O)c1cc(C(C)(C)C)c(O)c(C(C)(C)C)c1	0	0	0	0	0	0	-	-	-
COc1ccc(OC)c(C2C=C(c3ccc(C)c(C)c3)Nc3nnnn32)c1 (stereo unspecified)	0	0	-	0	1.0[inhibitor]	0.0[inhibitor]	0	0	0
CC1CCCN(C(=O)CN2C(=O)c3ccccc3C2=O)C1 (stereo unspecified)	0	0	0	0	29[inhibitor]	13[inhibitor]	0	0	0
Oc1cccc(/C=N/NC(=S)Nc2cccnc2)c1O	0	0	0	0	0	0	-	-	-
Cc1ccc(S(=O)(=O)N2CCC(C(=O)NCCc3ccc(S(N)(=O)=O)cc3)CC2)cc1	0	0	0	0	0	0	-	-	-
SMILES	MEKK2 mut-MEK5	Beta2AR agonist	Dynein cargo inh	ATG4B inh	MEKK3 PB1 HTS	MEKK2 WT-MEK5	MEKK2wt confirm	MEKK2mut confirm	MEKK3-MEK5 inh
CS(=O)(=O)N1CCN(C(=O)COc2ccc3ccccc3c2)CC1	0	0	0	0	132	0	0	0	0
C[C@H]1CN([C@@H](C)CO)C(=O)Cc2cc(NC(=O)CCC(F)(F)F)ccc2O[C@H]1CN(C)CC1CC1	-	0	-	0	-	-	-	-	-
Cc1cc(C(=O)NC2CCCc3c2cnn3-c2cccc(C)c2C)n(C)n1 (stereo unspecified)	0	0	-	0	0	0	-	-	-
O=C(O)c1ccc(N2CC3CC(C2)c2cccc(=O)n2C3)c(NC(=S)Nc2ccc(Cl)cc2Cl)c1 (stereo unspecified)	0	0	0	0	65[inhibitor]	17[inhibitor]	0	0	0
CCOc1ccc(NC(=O)Cn2nnc(-c3ccccc3F)n2)cc1	0	0	0	0	0	0	-	-	-
Cc1cccc(C)c1NC(=O)CS(=O)CC(=O)NC1CCCc2ccccc21 (stereo unspecified)	0	0	0	0	132.0	0	0	0	0
O=C(Nc1ccccc1F)C(=O)c1cn(CC(=O)N2CCCCC2)c2ccccc12	0	0	0	0	44[inhibitor]	0	0	0	0
O=C(CSc1nc2c(sc3ccccc32)c(=O)n1Cc1ccco1)NCC1CCCO1 (stereo unspecified)	0	0	0	0	2.0[inhibitor]	3.0[inhibitor]	0	0	0
Cc1cccc(C)c1NC(=S)N(Cc1ccco1)C1CCN(C(C)C)CC1	0	0	0	0	128.0	0	0	0	0
Cc1ccc(C(C)C)c(OCC(=O)NNC(=O)CC2OC(=O)c3ccccc32)c1 (stereo unspecified)	-	0	-	0	-	-	-	-	-
CC1Cc2ccccc2N1C(=O)CO/N=C/c1ccccc1OC(F)F (stereo unspecified)	0	0	0	0	10.0[inhibitor]	0	0	0	0
C=CCSC1=C(C#N)C(c2ccccc2OC)CC(=O)N1 (stereo unspecified)	0	0	0	0	0	0	-	-	-
COc1cccc(NC(=O)c2ccc(NCCCN3CC(C)CC(C)C3)c([N+](=O)[O-])c2)c1 (stereo unspecified)	0	0	0	0	0	139	0	0	0
COc1ccc2[nH]c(C)c(-c3csc(N)n3)c2c1	27	0	-	0	0	0	0	0	0
Cc1ccc(C)c(S(=O)(=O)N2CCN(CC(=O)Nc3sccc3C#N)CC2)c1	0	0	0	0	162	0	0	0	0
COc1cccc(NC(=O)CN(C)CC(=O)Nc2ccc(C)c([N+](=O)[O-])c2)c1	0	0	-	0	0	0	-	-	-
Cc1ccc(CN2C(=O)CCC2C(=O)NCC2CCCO2)cc1 (stereo unspecified)	0	0	0	0	0	0	-	-	-
COc1ccccc1/C=C/C(=O)NCC(=O)n1nc(C)cc1C	0	0	0	0	58[inhibitor]	59[inhibitor]	0	0	0

High-throughput results as filed in PubChem.
